Experimental data from ChEMBL document CHEMBL1134291, “The synthesis of a prodrug of doxorubicin designed to provide reduced systemic toxicity and greater target efficacy” (J Med Chem, 2001).
Where a SMILES comes first, the peptide text is derived from it. The star is where a group is joined. X1 = COc1cccc2c1C(=O)c1c(O)c3c(c(O)c1C2=O)C[C@@](O)(C(=O)CO)C[C@@H]3OC1CC(N*)C(O)C(C)O1

Assays:
PSA = test: Time required for PSA to hydrolyze 50% (t1/2); assay type: ADME; details: PSA (enzyme)
DuPro = test: Concentration required to kill 50% of tumor cells in PSA nonproducing DuPRO human prostate cancer cell line; assay type: functional, cell-based
LNCaP [1] = test: Concentration required to kill 50% of tumor cells in PSA producing LNCaP human prostate cancer cell line; assay type: functional, cell-based
Mus musculus [2] = test: Maximum nonlethal drug dose which could be administered (ip) to non tumor bearing nude mice for 5 consecutive days; assay type: functional
LNCaP [3] = test: Percentage PSA reduction relative to vehicle control following intraperitoneal injection of conjugate dose for 5 consecutive days to nude mice bearing LNCaP tumor xenografts; assay type: functional, Homo sapiens
Mus musculus [4] = test: Percentage weight reduction relative to vehicle control following intraperitoneal (ip) injection of conjugate dose for 5 consecutive days to nude mice bearing LNCaP tumor xenografts( 21.7 umol/kg dose)
Mus musculus [5] = test: Percentage weight reduction relative to vehicle control following intraperitoneal (ip) injection of conjugate dose for 5 consecutive days to nude mice bearing LNCaP tumor xenografts(14.8 umol/kg dose); assay type: functional
Mus musculus [6] = test: Percentage weight reduction relative to vehicle control following intraperitoneal (ip) injection of conjugate dose for 5 consecutive days to nude mice bearing LNCaP tumor xenografts(18.9 umol/kg dose); assay type: functional
Mus musculus [7] = test: Percentage weight reduction relative to vehicle control following intraperitoneal (ip) injection of conjugate dose for 5 consecutive days to nude mice bearing LNCaP tumor xenografts( 22.7 umol/kg dose); assay type: functional
Summary of the method: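 Nude mice carrying xenografts of PSA-secreting human prostate LNCaP cells received the conjugate intraperitoneally once daily for 5 consecutive days. Circulating PSA and tumor weight were each expressed as percent reduction against vehicle-treated controls.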

Mus musculus [8] = test: Percentage weight reduction relative to vehicle control following intraperitoneal (ip) injection of conjugate dose for 5 consecutive days to nude mice bearing LNCaP tumor xenografts( 29.0 umol/kg dose); assay type: functional

Row | Compound | half-life (PSA) [min] | EC50 (DuPro) [µM] | EC50 (LNCaP [1]) [µM] | MTD (Mus musculus [2]) [µM/kg] | Reduction (LNCaP [3]) [%] | Reduction (Mus musculus [4]) [%] | Reduction (Mus musculus [5]) [%] | Reduction (Mus musculus [6]) [%] | Reduction (Mus musculus [7]) [%] | Reduction (Mus musculus [8]) [%]
1 | COc1cccc2c1C(=O)c1c(O)c3c(c(O)c1C2=O)C[C@@](O)(C(=O)CO)C[C@@H]3OC1CC(NC(=O)[C@H](CC(C)C)NC(=O)[C@H](CO)NC(=O)[C@@H](CCC(N)=O)NC(=O)[C@@H](NC(=O)[C@H](CO)NC(=O)[C@H](C)NC(=O)C2CC(O)CN2C(=O)CCC(=O)O)C2CCCCC2)C(O)C(C)O1 (stereo not given in full) | 55 | 100 | 5.7 | 28.9 | 94 | 72 |  |  |  | 
2 | COc1cccc2c1C(=O)c1c(O)c3c(c(O)c1C2=O)C[C@@](O)(C(=O)CO)C[C@@H]3OC1CC(NC(=O)[C@H](CC(C)C)NC(=O)[C@H](CO)NC(=O)[C@H](CCC(N)=O)NC(=O)[C@H](Cc2ccc(O)cc2)NC(=O)[C@H](CO)NC(=O)[C@H](C)NC(=O)[C@H](CCCN)NC(C)=O)C(O)C(C)O1 (stereo not given in full) | 40 | > 100 | 7.3 | 29.7 | 70 |  | 57 |  |  | 
3 | COc1cccc2c1C(=O)c1c(O)c3c(c(O)c1C2=O)C[C@@](O)(C(=O)CO)C[C@@H]3OC1CC(NC(=O)[C@H](CC(C)C)NC(=O)[C@H](CO)NC(=O)[C@@H](CCC(N)=O)NC(=O)[C@H](Cc2ccc(O)cc2)NC(=O)[C@H](CO)NC(=O)[C@H](C)NC(=O)[C@H](CCCN)NC(C)=O)C(O)C(C)O1 (stereo not given in full) | > 1200 | > 100 | 85 | >45.3 | 22 |  |  | 26 |  | 
4 | COc1cccc2c1C(=O)c1c(O)c3c(c(O)c1C2=O)C[C@@](O)(C(=O)CO)C[C@@H]3OC1CC(NC(=O)[C@H](CC(C)C)NC(=O)[C@H](CO)NC(=O)[C@@H](CCC(N)=O)NC(=O)[C@@H](NC(=O)[C@H](CO)NC(=O)[C@H](C)NC(=O)C2CC(O)CN2C(C)=O)C2CCCCC2)C(O)C(C)O1 (stereo not given in full) | 20 | > 100 | 4.5 | 22.7 | 96 |  |  |  | 81 | 
5 | COc1cccc2c1C(=O)c1c(O)c3c(c(O)c1C2=O)C[C@@](O)(C(=O)CO)C[C@@H]3OC1CC(NC(=O)[C@H](CC(C)C)NC(=O)[C@H](CO)NC(=O)[C@H](CO)NC(=O)[C@H](CO)NC(=O)[C@H](CCC(N)=O)NC(=O)[C@H](Cc2ccc(O)cc2)NC(=O)[C@H](CCCCN)NC(C)=O)C(O)C(C)O1 (stereo not given in full) (Ac-KYQSSSL-X1) | 60 | > 100 | 6.9 | 32.6 | 90 |  |  |  |  | 70
